Compound activity: PubChem BioAssay, several laboratories
TNAP inh hiacc: human TNAP enzyme inhibitors, primary screen, biochemical, luminescent, high phosphate acceptor level, uHTS; purified TNAP, CDP-star luminescence, 1 M DEA; Alkaline phosphatase, tissue-nonspecific isozyme (Homo sapiens), P05186; hit rate 0.03% among 200,000; inhibition, % at 20 µM;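 active means over 50% inhibition of tissue-nonspecific alkaline phosphatase at 20 µM in the single-dose screen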;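 further: plate controls were DMSO wells for no effect and EDTA-quenched wells as full inhibition for full effect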
Rad51 HR inh: human RAD51 strand exchange inhibitors, primary screen, biochemical, fluorescence | hit rate 0.085% among 200,000 | AID 1385, 2008 | DNA repair protein RAD51 homolog 1 (Homo sapiens), Q06609 | inhibition, % at 10 µM | hRad51 DNA strand exchange, fluorescence dequenching;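 active means inhibition above 40% at the single screening dose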;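 further: 0% = DMSO control wells and 100% = blanks with heterologous ssDNA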
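material = hRad51 filaments on single-stranded DNA | timing = filaments 15 min 37 °C, then compound 30 min | signal = FRET fluorescence dequenching, excitation 485 nm, emission 520 nm | benchmarks = control wells and blank wells on each plate | evaluation = percent inhibition relative to plate controls and blanks | compound = 10 µM final, single point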
PMI act hi M6P: human PMI activators, high substrate, primary screen, biochemical, fluorescence intensity, near-saturating mannose 6-phosphate. AID 1216, 2008. hit rate 0.34% among 190,000. Mannose-6-phosphate isomerase (Homo sapiens), P34949. activation factor at 20 µM. coupled PMI enzyme assay, resazurin fluorescence, 20 min; active compounds read high; 1 = untreated enzyme, 0 = substrate-free blank;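 active means activation factor of 2 or more at 20 µM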
Target sequence (P34949 whole entry, looked up): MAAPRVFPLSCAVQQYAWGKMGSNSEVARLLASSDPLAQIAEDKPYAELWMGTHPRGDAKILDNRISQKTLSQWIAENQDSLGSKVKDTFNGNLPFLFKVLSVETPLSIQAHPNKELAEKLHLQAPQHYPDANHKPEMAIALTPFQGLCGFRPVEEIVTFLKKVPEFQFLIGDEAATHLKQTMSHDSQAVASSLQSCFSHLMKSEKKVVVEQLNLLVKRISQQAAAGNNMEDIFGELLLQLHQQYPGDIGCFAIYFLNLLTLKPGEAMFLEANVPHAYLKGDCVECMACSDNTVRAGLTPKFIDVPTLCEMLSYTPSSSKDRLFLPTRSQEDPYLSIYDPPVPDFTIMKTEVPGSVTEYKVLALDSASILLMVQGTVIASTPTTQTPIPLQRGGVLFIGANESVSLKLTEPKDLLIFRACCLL
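Test system: human phosphomannose isomerase with PGI, G6PDH, diaphorase coupling enzymes; amount: 15 ng/mL PMI; incubation: enzyme reaction with compound 20 min at room temperature; technique: resorufin fluorescence (Ex 544/Em 590 nm) from resazurin via diaphorase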
TNAP inh no acc: human TNAP enzyme inhibitors, primary screen, biochemical, luminescent, no phosphate acceptor, uHTS; purified TNAP, CDP-star luminescence, 30 min; inhibition, % at 20 µM; hit rate 0.26% among 200,000; AID 1012, 2008;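 active means tissue-nonspecific alkaline phosphatase inhibition above about 50% at 20 µM in the single-dose screen, limit read from the data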;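 further: 0% = DMSO negative control and 100% = EDTA positive control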
PMI act: activators of human PMI, primary screen, biochemical, fluorescence intensity, near-Km mannose 6-phosphate; Mannose-6-phosphate isomerase (Homo sapiens), P34949; activation factor at 20 µM; AID 1214, 2008; purified human PMI, coupled resazurin fluorescence, 20 min; active compounds read high; 1 = vehicle control, 0 substrate-free wells; hit rate 0.005% among 190,000;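 active means activation factor of 2 or more at 20 µM, relative to plate controls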
TNAP act hiacc: TNAP activators at high phosphate acceptor level, primary screen, biochemical, luminescence, uHTS. purified TNAP, CDP-star luminescence, 1 M DEA, 30 min; active compounds read high; 0 = EDTA background, 1 = DMSO-only activity. activation factor at 20 µM. 200,000 tested, under 10 active. Alkaline phosphatase, tissue-nonspecific isozyme (Homo sapiens), P05186. AID 1136, 2008;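 active means activation factor at least 2 at 20 µM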
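system = human TNAP | amount = enzyme diluted 1/800 final | reagent = 100 µM CDP-star substrate | signal = luminescent substrate turnover signal | dosing = one dose, 20 µM | benchmarks = EDTA negative control, DMSO positive control | measure = activation factor | timing = 30 min reaction, room temperature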
An asterisk follows results filed as active. Shown are actives, neighbours in structure and some others; about 0.6% of the full set was active somewhere.

What do the screens show for `COc1ccc(C)cc1S(=O)(=O)Nc1cccnc1`?
TNAP inh hiacc: 64.4*; Rad51 HR inh: 3.1; PMI act hi M6P: 0.9; TNAP inh no acc: 85.0*; PMI act: 1; TNAP act hiacc: 0.4

What do the screens show for `C=C(C)C1CC=C(C)/C(=N/NC(=O)c2ccc(NC(=O)CC)cc2)C1` (stereo not drawn)?
TNAP inh hiacc: 1.1; Rad51 HR inh: 0.3; PMI act hi M6P: 1.1; TNAP inh no acc: -2.8; PMI act: 1; TNAP act hiacc: 1

Results for CCCOC(=O)C(=O)NNc1ccccc1 ?
TNAP inh hiacc: 3.3; Rad51 HR inh: 4.9; PMI act hi M6P: 2.9*; TNAP inh no acc: 4.8; PMI act: 1.9; TNAP act hiacc: 1

What do the screens show for `CCOc1ccc2nc3c(cc2c1)CN(CCOC)C(=NCCOC)S3`?
TNAP inh hiacc: -6.0; Rad51 HR inh: -1.4; PMI act hi M6P: 0.9; TNAP inh no acc: -11.9; PMI act: 0.9; TNAP act hiacc: 1.1

Results for COC(=O)c1ccc(Oc2coc3cc(OCc4cnn(-c5ccccc5)c4)ccc3c2=O)cc1 ?
TNAP inh hiacc: -4.2; Rad51 HR inh: 16.2; PMI act hi M6P: 1; TNAP inh no acc: -46.5; PMI act: 0.9; TNAP act hiacc: 1

How did O=C(Nc1cccc(O)c1)C1CCCN1C(=O)OCc1ccccc1 (stereo not drawn) do in these assays?
TNAP inh hiacc: -2.0; Rad51 HR inh: -5.2; PMI act hi M6P: 1; TNAP inh no acc: -10.6; PMI act: 1; TNAP act hiacc: 1

Results for CCOC(=O)c1cn(C2CC2)c2c(F)c(F)c(F)cc2c1=O ?
TNAP inh hiacc: -2.5; PMI act hi M6P: 1.1; TNAP inh no acc: 3.5; PMI act: 1.2; TNAP act hiacc: 1

Results for COc1ccc2[nH]cc(C(=O)CNc3nc(C)cs3)c2c1 ?
TNAP inh hiacc: -7.6; Rad51 HR inh: -2.6; PMI act hi M6P: 1; TNAP inh no acc: 55.5*; PMI act: 1; TNAP act hiacc: 1.1

How did CCOC(=O)c1ccc(N2CN(C3CCCCC3)CNC2=S)cc1 do in these assays?
TNAP inh hiacc: -5.2; Rad51 HR inh: -21.9; PMI act hi M6P: 1; TNAP inh no acc: 5.7; PMI act: 1; TNAP act hiacc: 1.1

How did Cc1nc2c3cnn(-c4ccccc4)c3ncn2n1 do in these assays?
TNAP inh hiacc: -1.9; Rad51 HR inh: 3.8; PMI act hi M6P: 1; TNAP inh no acc: 54.0*; PMI act: 1; TNAP act hiacc: 1

How did Cc1ccc2nc(CSc3nnc(Nc4ccccc4F)s3)cc(=O)n2c1 do in these assays?
TNAP inh hiacc: 0.1; Rad51 HR inh: 9.4; PMI act hi M6P: 1; TNAP inh no acc: 25.3; PMI act: 0.9; TNAP act hiacc: 1

How did COc1ccc(-n2nc3c(N)n[nH]c3cc2=O)cc1 do in these assays?
TNAP inh hiacc: 1.5; Rad51 HR inh: -9.4; PMI act hi M6P: 2*; TNAP inh no acc: -1.5; PMI act: 1.6; TNAP act hiacc: 1

How did O=C(N/N=C/c1ccc(O)c(O)c1)c1cccc(S(=O)(=O)N2CCCCC2)c1 do in these assays?
TNAP inh hiacc: 18.5; Rad51 HR inh: 12.9; PMI act hi M6P: 1.1; TNAP inh no acc: 78.2*; PMI act: 0.8; TNAP act hiacc: 0.8

Results for COc1ccc(N2CCN(C(=O)c3cn(C)c(=O)c4c3c3ccccc3n4C)CC2)cc1 ?
TNAP inh hiacc: 1.4; Rad51 HR inh: 132.4*; PMI act hi M6P: 1; TNAP inh no acc: -11.8; PMI act: 0.9; TNAP act hiacc: 1

How did Nc1n[nH]c2cc(=O)n(-c3ccc(Cl)cc3)nc12 do in these assays?
TNAP inh hiacc: -1.8; Rad51 HR inh: -1.4; PMI act hi M6P: 1.2; TNAP inh no acc: -1.9; PMI act: 1.4; TNAP act hiacc: 1

What do the screens show for `c1ccc(-n2ncc3c2ncn2cnnc32)cc1`?
TNAP inh hiacc: 9.4; Rad51 HR inh: -6.2; PMI act hi M6P: 1; TNAP inh no acc: 75.6*; PMI act: 1; TNAP act hiacc: 0.9

What do the screens show for `O=C(c1cccs1)n1nc(-c2ccccc2)nc1NCc1ccco1`?
TNAP inh hiacc: -2.3; Rad51 HR inh: -1.0; PMI act hi M6P: 0.9; TNAP inh no acc: 5.7; PMI act: 0.9; TNAP act hiacc: 1

Results for CC/C(=C/c1sc2ccc(C)cc2[n+]1CCO)SC ?
TNAP inh hiacc: -7.8; Rad51 HR inh: -1.1; PMI act hi M6P: 2.5*; TNAP inh no acc: -262.5; PMI act: 1.8; TNAP act hiacc: 1.1

How did COc1cc(C(c2c(C)[nH][nH]c2=O)c2c(C)[nH][nH]c2=O)ccc1OC(C)C do in these assays?
TNAP inh hiacc: 87.1*; Rad51 HR inh: 0.1; PMI act hi M6P: 0.7; TNAP inh no acc: 81.8*; PMI act: 0.8; TNAP act hiacc: 0.1

What do the screens show for `CC1(C)CC(=O)c2c(-c3cccs3)n[nH]c2C1`?
TNAP inh hiacc: 7.5; Rad51 HR inh: -1.4; PMI act hi M6P: 1.1; TNAP inh no acc: 87.6*; PMI act: 1.1; TNAP act hiacc: 0.9

Results for O=C(NNC(=O)c1ccc2ccccc2c1O)c1ccccc1Cl ?
TNAP inh hiacc: 0.4; Rad51 HR inh: 8.9; PMI act hi M6P: 1; TNAP inh no acc: 65.2*; PMI act: 0.9; TNAP act hiacc: 1

How did COc1ccc(OCCSc2n[nH]c(N)n2)cc1 do in these assays?
TNAP inh hiacc: -5.1; Rad51 HR inh: -11.2; PMI act hi M6P: 1; TNAP inh no acc: -1.5; PMI act: 1; TNAP act hiacc: 1.1

How did COc1c(Cl)cc(C(=O)NN)cc1Cl do in these assays?
TNAP inh hiacc: 0.5; PMI act hi M6P: 1.1; TNAP inh no acc: -2.7; PMI act: 1.1; TNAP act hiacc: 1

Results for O=C(Nc1ccc(F)cc1F)Nc1ccc(F)cc1F ?
TNAP inh hiacc: -1.1; Rad51 HR inh: 21.1; PMI act hi M6P: 1; TNAP inh no acc: -4.0; PMI act: 1; TNAP act hiacc: 1

What do the screens show for `Cc1nnc(SCC(=O)c2ccc(Cl)cc2)s1`?
TNAP inh hiacc: -3.3; Rad51 HR inh: 40.5*; PMI act hi M6P: 1; TNAP inh no acc: -14.0; PMI act: 1; TNAP act hiacc: 1
